Inconclusive results are not listed. Calls of active or inactive are those of the source. The rule behind the calls is not given here.
Legend:
Assay in all cases: cytotoxicity across cancer and normal cell panel, profiling panel, mechanism study for HRAS target identification project, CellTiter-Glo ATP luminescence, multiple timepoints (AID 652139)
Conditions in all cases: Cancer/normal cell panel viability
HT-29 = test system: HT-29
Outline: (§1)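 Test system: human tumour lines plus mouse C2C12 and HUVEC; Timing: overnight preculture, multiple exposures incl. 24, 48 h, all 37 °C; Plate: separate assay plate for each exposure timepoint; Technique: CellTiter-Glo luminescence measuring cellular ATP.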

CCRF-CEM = test system: CCRF-CEM
Outline: as §1

C2C12 = test system: C2C12
Outline: as §1

SR = test system: SR
Outline: as §1

HeLA = test system: HeLA
Outline: as §1

U-251 = test system: U-251
Outline: as §1

LOX-IMVI = test system: LOX-IMVI
Outline: as §1

SNB-75 = test system: SNB-75
Outline: as §1

HUVEC = test system: HUVEC
Outline: as §1

SNB-19 = test system: SNB-19
Outline: as §1

Compound `COC(=O)c1ccc([C@@H]2c3[nH]c4ccccc4c3C[C@@H](C(=O)OC)N2C(=O)CCl)cc1` has an AC50 (HT-29) of 0.177 µM, an AC50 (CCRF-CEM) of 0.0828 µM and an AC50 (C2C12) of 0.101 µM. It also gave an AC50 (SR) of 0.0329 µM, an AC50 (HeLA) of 0.573 µM and an AC50 (U-251) of 1.06 µM. The AC50 (LOX-IMVI) was 0.031 µM and the AC50 (SNB-75) was 0.355 µM.
With `Cc1onc(C(=O)N2CCN(C(c3ccc(Cl)cc3)c3ccc(Cl)cc3)CC2)c1[N+](=O)[O-]` the AC50 (HT-29) was 0.963 µM, the outcome (HUVEC) was “inactive” and the AC50 (CCRF-CEM) was 0.207 µM. For the same compound, the AC50 (SR) was 0.142 µM, the AC50 (U-251) was > 70 µM (inactive) and the AC50 (LOX-IMVI) was 0.103 µM. The AC50 (SNB-75) was 0.687 µM.
Work on `COc1ccc(N(C(=O)CCl)C(C(=O)NCCc2ccccc2)c2cccs2)cc1Cl` (centres undefined) yielded an AC50 (HT-29) of 0.162 µM, an AC50 (HUVEC) of 8.94 µM and an AC50 (CCRF-CEM) of 0.119 µM. The AC50 (C2C12) was 0.842 µM, the AC50 (SR) was 0.0618 µM and the AC50 (HeLA) was 0.547 µM. For the same compound, the AC50 (U-251) was 0.896 µM, the AC50 (SNB-19) was 1.17 µM and the AC50 (LOX-IMVI) was 0.0405 µM. It also gave an AC50 (SNB-75) of 0.286 µM.
`CC(C)(C)OC(=O)NCCOCCOCCOc1ccc(N(C(=O)CCl)C(C(=O)NCCc2ccccc2)c2cccs2)cc1Cl` (centres undefined) gave an AC50 (HT-29) of 0.457 µM, an AC50 (HUVEC) of 13.7 µM and an AC50 (CCRF-CEM) of 0.14 µM. For the same compound, the AC50 (C2C12) was 0.442 µM, the AC50 (SR) was 0.0951 µM and the AC50 (HeLA) was 0.65 µM. For the same compound, the AC50 (U-251) was 1.35 µM, the AC50 (SNB-19) was 1.72 µM and the AC50 (LOX-IMVI) was 0.0834 µM. For the same compound, the AC50 (SNB-75) was 0.686 µM.
With `CCC(=O)N(c1ccc(OC)c(Cl)c1)C(C(=O)NCCc1ccccc1)c1cccs1` (centres undefined) the AC50 (HT-29) was > 70 µM (inactive), the AC50 (HeLA) was > 70 µM (inactive) and the outcome (U-251) was “inactive”. The outcome (SNB-19) was “inactive” and the outcome (LOX-IMVI) was “inactive”.
With `Cc1onc(C(=O)N2CCN(C(c3ccncc3)c3ccncc3)CC2)c1[N+](=O)[O-]` the outcome (HT-29) was “inactive”, the outcome (HUVEC) was “inactive” and the outcome (CCRF-CEM) was “inactive”. The outcome (C2C12) was “inactive”, the outcome (SR) was “inactive” and the outcome (HeLA) was “inactive”. The outcome (U-251) was “inactive”, the outcome (SNB-19) was “inactive” and the outcome (LOX-IMVI) was “inactive”. The outcome (SNB-75) was “inactive”.
Work on `C#CCCCC(=O)NCCOCCOCCOc1ccc(N(C(=O)CCl)C(C(=O)NCCc2ccccc2)c2cccs2)cc1Cl` (centres undefined) yielded an AC50 (HT-29) of 2.86 µM, an AC50 (CCRF-CEM) of 1.34 µM and an AC50 (C2C12) of 5.42 µM. It also gave an AC50 (SR) of 0.885 µM, an AC50 (HeLA) of 4.49 µM and an AC50 (U-251) of 6.81 µM. It also gave an AC50 (SNB-19) of 4.45 µM, an AC50 (LOX-IMVI) of 0.421 µM and an AC50 (SNB-75) of 3.56 µM.

From PubChem BioAssay AID652139 (Broad Institute, 2013)
